KCNK3 inh: human KCNK3 channel inhibition, primary screen; O14649; CHO-KCNK3 thallium flux, FluxOR fluorescence; hits give low values; B-score at 10 µM; 340,000 tested, 0.84% active;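 active = B-score under library mean minus 4 SD, starting fluorescence ratio at most library mean plus 5 SD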;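 note: more negative B-score means stronger inhibition of thallium flux through KCNK3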
KCNQ1 pot: potentiators or activators of human KCNQ1 potassium channel; CHO-K1 KCNQ1, thallium flux FluxOR fluorescence; hits give high values; B-score at 10 µM; 310,000 tested, 0.35% active;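 active = fluorescence ratio B-score, a plate-corrected score, at least three library SD, with initial intensity B-score within 5 SD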
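Material: CHO-K1 cells stably expressing KCNQ1. Medium: assay buffer for compound exposure, DMSO matched across wells. Reagent: K+/Tl+ depolarizing stimulus. Compound dosing: single-concentration screen. Times: 37 °C overnight plating, 90-min dark dye load, 20-min compound pretreatment. Technique: FluxOR Tl+ flux fluorescence.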
KCNK9 block: inhibitors of human KCNK9 two-pore domain potassium channel; Q9NPC2; B-score at 10 µM; HEK293 KCNK9, FluxOR thallium flux fluorescence; hits give low values; 310,000 tested, 1.2% active;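 active = ratio B-score over 3 SD below the library mean, with starting fluorescence within 5 SD of its mean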;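 note: negative B-score means less thallium flux so channel inhibition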
Target sequence (Q9NPC2 whole entry, looked up, the tested form may be a part): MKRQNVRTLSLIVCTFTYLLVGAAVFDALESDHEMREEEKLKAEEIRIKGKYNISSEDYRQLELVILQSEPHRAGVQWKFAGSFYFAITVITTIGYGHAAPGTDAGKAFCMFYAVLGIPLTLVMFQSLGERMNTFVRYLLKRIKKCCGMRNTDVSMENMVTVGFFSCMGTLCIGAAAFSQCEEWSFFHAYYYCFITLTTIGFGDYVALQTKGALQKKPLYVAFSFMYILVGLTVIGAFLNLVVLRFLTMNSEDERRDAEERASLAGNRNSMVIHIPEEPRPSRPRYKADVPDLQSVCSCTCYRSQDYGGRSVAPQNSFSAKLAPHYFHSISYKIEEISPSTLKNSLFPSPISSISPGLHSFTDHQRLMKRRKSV
hERG protect: hERG (human) protection from proarrhythmic block. Q12809. CHO-hERG, FluxOR thallium flux, dofetilide IC70 present. activation (rescue from dofetilide block), less the hit threshold, % at 10 µM. 310,000 tested, 0.51% active;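 active = activation above the mean of controls blocked by dofetilide plus 5 SD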;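 note: thallium influx through hERG after potassium depolarization seen as dye fluorescence rise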
KCNQ1 block: inhibitors of human KCNQ1 potassium channel; CHO-K1 KCNQ1, FluxOR thallium flux fluorescence; hits give high values; 310,000 tested, 1.3% active; B-score at 10 µM; P51787;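 active = compounds whose thallium flux B-score, printed positive for inhibition, exceeds three library SD while starting fluorescence stays within three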;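 note: channel opened by potassium depolarization with thallium stimulus after 20 min compound exposure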
KCC2 mod: modulators of human KCC2 chloride dependent transport | Q9H2X9 | KCC2 cells, thallium flux FluoZin-2 fluorescence | B-score of Tl+ flux slope (higher = more flux/activation; lower = inhibition) at 10 µM | 190,000 tested, 2.2% active | AID 1456;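 active = thallium flux slope and its plate-corrected score both differing from the plate sample mean at a set confidence after two filtering rounds, in either direction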;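 note: slope of fluorescence scaled to starting intensity during 10 to 20 s after thallium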
An asterisk follows results filed as active; i = inactive; / = no result shown; ! = repeats disagree. This is a sample that favours compounds with a hit; in the whole collection about 4.1% have one here.

SMILES	KCNK3 inh	KCNQ1 pot	KCNK9 block	hERG protect	KCNQ1 block	KCC2 mod
O=C([O-])c1ccc(-[n+]2c(-c3ccccc3)cc(-c3ccccc3)cc2-c2ccccc2)cc1	i	i	i	-14	i	/
O=c1cccc2n1CC1CC2CN(S(=O)(=O)c2ccc(F)cc2)C1 (configuration not stated)	i	i	i	-4	i	0.011
c1ccc(C[n+]2ccccc2)cc1	i	i	i	-7	7*	/
CCN(CC)c1ccc(C=C2C(=O)N(C)C(=S)N(C)C2=O)o1	i	i	i	3	i	-3
c1cc2c(cc1NC1=NCCO1)CCCC2	i	/	/	/	/	/
Cc1cc(-c2ccccc2)cc(-c2ccccc2)[n+]1CCc1ccccc1	i	i	-8*	-26	8*	/
COc1ccc(C)cc1NC(=O)N1CCC2(CC1)OCCO2	i	i	i	-6	i	-0.95
COc1cccc(NP(=O)(Oc2ccc(Cl)cc2)Oc2ccc(Cl)cc2)c1	i	i	-6.7*	-4	i	-0.052
CC(C)[C@@]1(NC(=O)[C@@H]2C=C3c4cccc5[nH]cc(c45)C[C@H]3N(C)C2)O[C@@]2(O)[C@@H]3CCCN3C(=O)[C@H](Cc3ccccc3)N2C1=O	/	/	/	/	/	-0.029
O=C(c1ccc(F)cc1)C(Cc1ccccc1)N1CCCCC1 (configuration not stated)	i	i	i	-6	i	-0.88
COc1ccc(Cn2c(O)c(C=NCCN3CCOCC3)c(=O)[nH]c2=O)cc1	i	i	i	-3	i	9.1*
CN(Cc1c[nH]c2ccccc12)C1CCCCC1	i	i	i	-10	i	0.68
C/C(=N\Nc1cccc2ccccc12)c1c(O)n(Cc2ccccc2)c(=O)[nH]c1=O	i	i	-7.2*	-1	i	-0.42
c1ccc(-c2ccc(-c3n(-c4ccccn4)c4ccccc4[n+]3-c3ccccn3)cc2)cc1	i	i	i	-31	9*	0.013
Cc1[nH]c2ccc(OC(F)(F)F)cc2c1CCNCc1cccc([N+](=O)[O-])c1	i	i	i	-14	i	/
O=C(CNC(=O)c1ccccc1Cl)Nc1ccc(Br)cc1C(=O)c1ccccc1	i	i	i	-5	i	-0.96
O=C(Nc1ccc(Cl)cc1C(=O)c1ccccc1Cl)c1ccco1	i	i	i	-6	i	-0.22
CCN1/C(=C\C=C\C2=[N+](CC)c3ccccc3C2(C)C)C(C)(C)c2ccccc21	i	i	i	-56	21*	i
CCN(CC)c1ccc(N=Cc2c(O)n(Cc3ccccc3)c(=O)[nH]c2=O)cc1	i	i	-7.3*!	-12	7*!	-1.6
CCOc1ccc(-c2cc(C)[n+](CCO)c(-c3ccc(OCC)cc3)c2)cc1	i	i	i	-4	i	0.32
N#CC1=C(N)Oc2cc(O)ccc2C1c1ccc2c(c1)OCO2 (configuration not stated)	i	i	-7.5*	-11	i	-0.19
COC(=O)C(C)Oc1cc(C)cc2oc(=O)c3c(c12)CCCC3 (configuration not stated)	-9.2*	i	i	-6	i	/
CCc1cccc(CC)c1NC(=S)N1CC2CC(C1)c1cccc(=O)n1C2 (configuration not stated)	i	i	i	-6	i	0.18
CCN(CC)c1ccc(/C=C2\C(=O)NC(=S)N(C)C2=O)o1	i	i	i	-7	7*	-4.6
CC=C(C)C1(CCC)C(=O)NC(=S)NC1=O	i	/	/	/	/	/
SMILES	KCNK3 inh	KCNQ1 pot	KCNK9 block	hERG protect	KCNQ1 block	KCC2 mod
O=c1[nH]c(=S)[nH]c(O)c1/C=C1/C=c2ccccc2=N1	i	i	i	45*	i	/
NS(=O)(=O)c1ccc(N=Cc2c(O)n(-c3ccccc3)c(=O)[nH]c2=O)cc1	i	i	i	-7	i	0.73
CC(C)(C)c1cc([N+](=O)[O-])cc(C(C)(C)C)c1O	/	i	i	-18	6*	0.053
COc1ccc(Cn2c(O)c(/C=N/NC(=O)c3ccccc3)c(=O)[nH]c2=O)cc1	i	i	i	-16	7*	-0.74
COc1cccc(-n2c(/C=C/c3ccc(O)c(O)c3)nc3ccccc3c2=O)c1	i	i	i	-28	6*	-1.1
COc1cccc(CC(=O)N2CCN(Cc3cccc(Cl)c3)CC2)c1	i	8*	i	-5	i	/
CCS(=O)(=O)NC(C)c1nnc2n1-c1ccc(Br)cc1C(c1ccccc1Cl)=NC2 (configuration not stated)	i	i	i	-8	i	/
Cc1cc(C)c2c(c1)-c1cc(C)nn1C(c1cccnc1)N2 (configuration not stated)	i	i	i	-7	i	-0.0021
CCCCn1c(=O)c(C(=O)Nc2ccccc2C)c(O)c2ccccc21	i	i	i	-9	i	/
COc1ccc(C2SCC(=O)Nc3c2c(C)nn3-c2ccccc2)cc1 (configuration not stated)	i	i	i	-6	i	0.3
CC[n+]1c(/C=C/N(C)c2ccccc2)sc2ccc(Cl)cc21	i	i	i	-23	6*	-1.7
CCCCn1c(=O)c(C(=O)Nc2cnccn2)c(O)c2ccccc21	i	i	i	-40	9*	0.78
CC[n+]1c(/C=C/C=C/c2ccc(N(C)C)cc2)sc2ccccc21	-11*	i	-6.6*	-29	i	-0.27
COc1cc(CN2CC=C(c3ccc(F)cc3)CC2)cc(OC)c1	i	i	i	-6	i	/
c1ccc2c(CNC3CCCCC3)c[nH]c2c1	/	i	-7.1*	-8	i	-5.1*
COC(=O)C1=C(c2ccc(-c3ccccc3)c(F)c2)C[C@@H]2CC[C@H]1N2C(=O)NCCCOC(C)C	i	/	/	/	/	/
NNC(=O)c1nc[nH]c1C(=O)Nc1ccc(Cl)cc1C(=O)c1ccccc1	i	i	i	-2	i	/
CN1CCN(c2nc(N(C)C)oc(=O)c2C#N)CC1	i	i	i	-11	i	0.066
CC(C)NS(=O)(=O)c1ccc(OCC(=O)N2CCN(Cc3ccccc3)CC2)cc1	i	i	i	-7	i	-1.4
Cc1ccc(/C=C2\C(=O)NC(=S)N(c3ccc(F)cc3)C2=O)s1	i	i	i	11*	i	-0.096
C[C@@H]1O[C@@H](O[C@@H]2C=C3CC[C@@H]4C(CC[C@]5(C)[C@@H](c6ccc(=O)oc6)CC[C@]45O)[C@@]3(C)CC2)[C@H](O)[C@H](O)[C@H]1O (some centres not stated)	i	/	/	/	/	/

Compound activity deposited in PubChem BioAssay by several laboratories.
